In data set [1] the test system is HGC-27. Put plainly: Induction of apoptosis in human HGC-27 cells assessed as downregulation of Bcl-xl protein expression at incubated for 24 hrs by western blot analysis. Conditions: dose 0.1-1 µM.
Data set [2] relates to HGC-27. Put plainly: Antimigratory activity against human HGC-27 cells assessed as number of migration cells at 0.5 uM measured after 24 hrs by transwell migration assay (reference value: 320). In kind it is functional.
For data set [3], the system named is HUVEC. Put plainly: Cytotoxicity against HUVEC cells at 1 to 5 uM after 72 hrs by MTT assay. In kind it is cell-based. Conditions: human, dose 1-5 µM. In short, it runs like this:
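HUVECs grown in ECM with 1% ECGS and 10% FBS were seeded at 5 × 10³ per well and attached 24 h. Cells were exposed to compound at 1, 2.5 and 5 μM for 72 h at 37 °C. Viability was read by MTT: 4 h incubation, DMSO solubilization, absorbance at 490 nm.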

Data set [4] concerns HUVEC. The experiment in a line: Antiangiogenic activity against HUVEC cells assessed as reduction in VEGF-induced total branching points at 1 to 10 uM incubated for 12 hrs by matrigel-based assay. Format: functional, cell-based. To be noted: Homo sapiens, dose 1-10 µM. The method in brief: (§1)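 HUVECs at 4 × 10⁵ cells/mL seeded on Matrigel that had been polymerized 1 h at 37 °C. Cells were stimulated with 20 ng/mL VEGF and treated with compound (1, 2.5, 5 and 10 μM) or 0.1% DMSO vehicle for 12 h at 37 °C. Tubes were imaged by inverted microscopy. Tube length, surface area and branch points were quantified as pixel area.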

Data set [5] deals with HGC-27. Put plainly: Induction of intracellular ROS generation in human HGC-27cells incubated for 24 hrs by DCFH-DA staining-based flow cytometric analysis. In kind it is functional, cell-based. To be noted: dose 0.1-1 µM. The method in brief:
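HGC-27 cells (5.0 × 10⁵ per well) were treated 24 h with compound (0.1, 0.5, 1 μM) or 0.1% DMSO. Harvested cells were loaded with 10 μM DCFH-DA in PBS for 20 min at 37 °C. Green fluorescence intensity was measured by flow cytometry.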

The test system of data set [6] is HGC-27. The experiment in a line: Inhibition of colony formation in human HGC-27 cells at 1 uM after 12 days by crystal violet staining based assay. Format: functional. To be noted: HGC-27, 288 h, time 12 day. The method in brief: (§2)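 HGC-27 cells (500/well, 6-well plates) attached 24 h at 37 °C, then kept 12 days in medium with compound (0.1, 0.5, 1 µM), 0.1% DMSO vehicle or 5 µM sorafenib. Washed with cold PBS, methanol-fixed, stained 0.1% crystal violet 30 min; colonies >50 cells photographed and counted.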

Data set [7] relates to HGC-27. Put plainly: Induction of apoptosis in human HGC-27 cells assessed as late apoptotic cells level at 0.5 uM incubated for 24 hrs by propidium iode and annexin V-FITC staining based flow cytometry (reference value: 0.86%). In kind it is functional. The method in brief:
(§3)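 HGC-27 cells (1.0 × 10⁶ per 60 mm dish) were treated 24 h with 0.1% DMSO or compound (0.1, 0.5, 1 μM). Cells were stained with Annexin V-FITC in HEPES/NaCl/CaCl₂ binding buffer (pH 7.4) for 15 min at room temperature, then with PI for 10 min. About 10 000 events were acquired by flow cytometry to give viable, early apoptotic, late apoptotic and necrotic fractions.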

In data set [8] the test system is HGC-27. Put plainly: Inhibition of colony formation in human HGC-27 cells after 12 days by crystal violet staining based assay. Format: functional, cell-based. Conditions: dose 0.1-1 µM, time 12.0 day. In short, it runs like this: as §2
Data set [9] concerns HUVEC. Put plainly: Antiangiogenic activity against HUVEC cells assessed as reduction in VEGF-induced tube formation tube formation incubated for 12 hrs by matrigel-based assay. In kind it is functional, cell-based. Conditions: Homo sapiens. In short, it runs like this:
as §1

The target of data set [10] is T1, Vascular endothelial growth factor receptor 2 (Homo sapiens, UniProt P35968). Put plainly: Inhibition of VEGFR2 in human HGC-27 cells assessed as downregulation of PI3K phosphorylation at Tyr607 at 0.1 to 1 uM after 24 hrs by Westernblot analysis. Format: cell-based. Conditions: dose 0.1-1 µM. In short, it runs like this:
(§4)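 HGC-27 cells (1.0 × 10⁶ per 60 mm dish) were treated 24 h with 0.1% DMSO or compound (0.1, 0.5, 1 μM). RIPA lysates with phosphatase inhibitor were quantified by BCA and resolved on 8–12% SDS-PAGE onto nitrocellulose. Blots were probed for p-VEGFR-2 (Tyr1175), p-PI3K (Tyr607), p-AKT (Thr308) and p-mTOR (Ser2448), with ECL detection and densitometry; mean ± SEM.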

Data set [11] concerns the target T1, Vascular endothelial growth factor receptor 2. The experiment in a line: Inhibition of VEGFR2 in human HGC-27 cells assessed as downregulation of Akt phosphorylation at […] at 0.1 to 1 uM after 24 hrs by Westernblot analysis. Format: cell-based. Conditions: dose 0.1-1 µM. The method in brief: as §4
The target is the same in data set [12]. Put plainly: Inhibition of VEGFR2 (unknown origin) incubated for 10 mins followed by kinase substrate addition and measured after 30 mins by caliper mobility shift assay.
Data set [13] has as its system HGC-27. The experiment in a line: Induction of apoptosis in human HGC-27 cells assessed as up regulation of Bax protein expression at measured after 24 hrs by Western blot analysis. Conditions: dose 0.1-1 µM. In kind it is functional, cell-based. The method in brief:
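HGC-27 cells (1.0 × 10⁶ per 60 mm dish) were treated 24 h with 0.1% DMSO or compound (0.1, 0.5, 1 μM). Cells were lysed in RIPA with PMSF and phosphatase inhibitor, and protein measured by BCA. Lysates were run on 8–12% SDS-PAGE, transferred to nitrocellulose and probed with primary antibodies overnight at 4 °C, then HRP secondary. Bands were detected by ECL and densitometry; at least triplicate.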

Data set [14] has as its system HGC-27. The experiment in a line: Induction of intracellular ROS generation in human HGC-27cells assessed as increase in fluorescence intensity at 0.5 uM incubated for 24 hrs by DCFH-DA staining-based flow cytometric analysis (reference value: 712). In kind it is functional.
Data set [15] concerns HGC-27. The experiment in a line: Induction of apoptosis in human HGC-27 cells assessed as early apoptotic cells level incubated for 24 hrs by propidium iode and annexin V-FITC staining based flow cytometry. In kind it is functional, cell-based. To be noted: dose 0.1-1 µM. In short, it runs like this: as §3
Data set [16] deals with HGC-27. The experiment in a line: Antimigratory activity against human HGC-27 cells assessed as number of migration cells at 1 uM measured after 24 hrs by transwell migration assay (reference value: 320). In kind it is functional.
Data set [17] has as its target T1, Vascular endothelial growth factor receptor 2. The experiment in a line: Inhibition of VEGFR2 in human HGC-27 cells assessed as downregulation of mTOR phosphorylation at Ser2448 at 0.1 to 1 uM after 24 hrs by Westernblot analysis. In kind it is cell-based. To be noted: dose 0.1-1 µM. The method in brief: as §4
Data set [18] concerns HGC-27. The experiment in a line: Inhibition of cell migration at human HGC-27 cells in 0.1 to 1 uM measured up to 24 hrs by microscopic based wound healing assay. To be noted: dose 0.1-1 µM, time hrs <=24, TDE = time-dependent effect. In kind it is functional. The method in brief: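 HGC-27 grown to 80–90% confluence in 6-well plates, serum-starved 12 h, scratched with 200 µL tip (~1 mm lane). Washed, then given complete medium alone or with compound (0.1, 0.5, 1 µM) or sorafenib positive control. Imaged by inverted microscope at 0, 6 and 24 h; relative scratch closure quantified; mean ± SD, three independent experiments.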

For data set [19], the system named is HUVEC. The experiment in a line: Cytotoxicity against human HUVEC cells assessed as inhibition of cell growth incubated for 72 hrs by MTT assay. Format: cell-based. In short, it runs like this: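 Log-phase cells were seeded at 5 × 10³ per well and attached 24 h. HT-29 and GES-1 were grown in DMEM-based medium, A549/HepG2/HGC-27 in RPMI-1640, HUVEC in ECM with ECGS; all media had 10% FBS. Cells were exposed to graded compound concentrations for 72 h at 37 °C. MTT (5 mg/mL stock) was added for 4 h, formazan dissolved in DMSO, and A490 read. IC50 was obtained by nonlinear sigmoidal regression; mean ± S.E. of three experiments.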

pIC50: −log10 of the molar value. Activity calls are given as the source filed them. The calls are words filed in the database; no cut-off is given here.

T1 sequence (P35968 whole entry): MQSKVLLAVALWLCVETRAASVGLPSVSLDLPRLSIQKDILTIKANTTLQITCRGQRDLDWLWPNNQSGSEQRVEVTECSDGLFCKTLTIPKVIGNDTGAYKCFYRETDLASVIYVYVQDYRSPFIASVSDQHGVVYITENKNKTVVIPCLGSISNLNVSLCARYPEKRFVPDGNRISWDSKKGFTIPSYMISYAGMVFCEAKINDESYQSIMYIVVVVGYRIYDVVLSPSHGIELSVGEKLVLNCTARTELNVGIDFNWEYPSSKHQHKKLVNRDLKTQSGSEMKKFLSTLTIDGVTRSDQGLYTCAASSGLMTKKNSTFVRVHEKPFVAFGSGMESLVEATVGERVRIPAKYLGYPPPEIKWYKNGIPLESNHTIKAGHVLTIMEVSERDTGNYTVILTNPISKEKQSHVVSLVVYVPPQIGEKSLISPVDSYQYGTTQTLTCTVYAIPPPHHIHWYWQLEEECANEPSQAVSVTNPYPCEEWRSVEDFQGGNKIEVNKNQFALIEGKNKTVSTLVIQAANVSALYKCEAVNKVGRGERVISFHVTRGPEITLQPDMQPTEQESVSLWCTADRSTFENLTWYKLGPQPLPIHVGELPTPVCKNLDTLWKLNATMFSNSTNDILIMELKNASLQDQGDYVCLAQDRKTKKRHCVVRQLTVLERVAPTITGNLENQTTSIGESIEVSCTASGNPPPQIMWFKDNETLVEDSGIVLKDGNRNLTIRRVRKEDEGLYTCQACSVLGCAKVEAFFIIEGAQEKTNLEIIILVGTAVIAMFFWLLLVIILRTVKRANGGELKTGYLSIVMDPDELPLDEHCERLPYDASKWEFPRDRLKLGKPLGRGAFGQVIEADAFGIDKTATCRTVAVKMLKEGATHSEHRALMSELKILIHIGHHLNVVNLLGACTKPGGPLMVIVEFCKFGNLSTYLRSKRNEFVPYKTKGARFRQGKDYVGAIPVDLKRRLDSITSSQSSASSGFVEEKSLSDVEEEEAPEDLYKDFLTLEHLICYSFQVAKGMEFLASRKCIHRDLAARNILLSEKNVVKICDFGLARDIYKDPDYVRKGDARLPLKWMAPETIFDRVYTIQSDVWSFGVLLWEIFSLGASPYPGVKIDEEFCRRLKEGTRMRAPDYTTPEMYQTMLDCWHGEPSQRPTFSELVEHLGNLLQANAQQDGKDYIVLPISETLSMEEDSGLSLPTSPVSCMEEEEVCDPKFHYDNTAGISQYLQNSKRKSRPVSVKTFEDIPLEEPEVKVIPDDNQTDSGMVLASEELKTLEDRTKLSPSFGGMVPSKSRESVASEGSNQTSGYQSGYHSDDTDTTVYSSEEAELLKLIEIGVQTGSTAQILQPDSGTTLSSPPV

In the case of `CC(=O)Nc1n[nH]c2cc(-c3cnn(CC(=O)Nc4ccc(C)c(C(F)(F)F)c4)c3)ccc12`, the Activity result in the data set on HGC-27 [1] is “Dose-Dependent Effect”; in the data set with HGC-27 [2], 87; in the data set with HUVEC [3], “Non-Toxic”; in the data set on HGC-27 [5], “Dose-Dependent Effect”; in the data set with HGC-27 [7], 11.2%; with HGC-27 [13], “Dose-Dependent Effect”. Further, the Activity result in the data set on HGC-27 [15] was “Dose-Dependent Effect”; with HGC-27 [16], 22. In addition, in the data set on HUVEC [4], the result was Active. The compound also showed an inhibition at 1 µM with HGC-27 [6] of 100%. In addition, the inhibition entry is “Dose-Dependent Effect” in the data set with HGC-27 [8], “Dose-Dependent Effect” with HUVEC [9] and “Tde” in the data set on HGC-27 [18]. Moreover, the inhibition result in data set [10], in data set [11] and in data set [17] was “Active” throughout. Besides, the pIC50 in data set [12] was 8.80; in the data set on HUVEC [19], 5.15. In addition, the Flu intensity in the data set on HGC-27 [14] worked out at 945.

The record behind these values is ChEMBL document CHEMBL4819027, “Design, synthesis and biological evaluation of novel 2-(4-(1H-indazol-6-yl)-1H-pyrazol-1-yl)acetamide derivatives as potent VEGFR-2 inhibitors” (Eur J Med Chem, 2021).
